ChEMBL document CHEMBL3588853, “Synthesis, biological evaluation, and molecular docking studies of novel 1-benzene acyl-2-(1-methylindol-3-yl)-benzimidazole derivatives as potential tubulin polymerization inhibitors” (Eur J Med Chem, 2015)

Experiments:
MCF7 = assay: Growth inhibition of human MCF7 cells assessed as inhibition of cell proliferation after 24 hrs by MTT assay; type: functional; details: MCF7, 24 h
Outline: (§1)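 Cells seeded at (1–5) × 10^3 per well and grown 12 h at 37 °C. Compounds added at increasing concentrations in medium with 10% FBS for 24 h. MTT dye then added, followed by 3–4 h at 37 °C. Medium discarded, formazan dissolved in DMSO and plate read. GI50 calculated relative to DMSO-treated control wells.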

Tubulin = Tubulin (Bos taurus, UniProt Q6B856+Q862F3); assay: Inhibition of bovine brain tubulin polymerization extent after 20 mins by turbidimetrically
Tubulin, sequence (Q6B856 whole entry): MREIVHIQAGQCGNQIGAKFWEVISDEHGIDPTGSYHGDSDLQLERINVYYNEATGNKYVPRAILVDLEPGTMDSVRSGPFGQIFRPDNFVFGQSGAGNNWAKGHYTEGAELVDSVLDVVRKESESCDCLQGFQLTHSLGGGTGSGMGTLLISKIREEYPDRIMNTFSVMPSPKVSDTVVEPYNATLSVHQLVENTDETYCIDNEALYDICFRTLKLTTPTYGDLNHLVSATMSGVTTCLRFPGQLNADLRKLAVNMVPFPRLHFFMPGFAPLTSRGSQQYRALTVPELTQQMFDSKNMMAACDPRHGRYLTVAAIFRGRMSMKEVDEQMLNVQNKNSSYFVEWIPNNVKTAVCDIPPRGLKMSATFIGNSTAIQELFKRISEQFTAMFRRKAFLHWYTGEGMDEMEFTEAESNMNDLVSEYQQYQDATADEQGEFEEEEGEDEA
Tubulin, sequence (Q862F3 whole entry): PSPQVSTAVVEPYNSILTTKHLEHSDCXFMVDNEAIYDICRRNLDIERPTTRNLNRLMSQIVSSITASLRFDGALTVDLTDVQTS

A549 [1] = assay: Induction of cell cycle arrest in human A549 cells assessed as accumulation at G0/G1 phase at 1 uM after 24 hrs by propidium iodide staining based flow cytometric analysis (reference value: 79.11%); type: functional
A549 [2] = assay: Induction of cell cycle arrest in human A549 cells assessed as accumulation at G2/M phase at 1 uM after 24 hrs by propidium iodide staining based flow cytometric analysis (reference value: 13.26%); type: functional
A549 [3] = assay: Induction of cell cycle arrest in human A549 cells assessed as accumulation at S phase at 1 uM after 24 hrs by propidium iodide staining based flow cytometric analysis (reference value: 7.63%); type: functional
A549 [4] = assay: Induction of cell cycle arrest in human A549 cells assessed as accumulation at SubG0 phase at 1 uM after 24 hrs by propidium iodide staining based flow cytometric analysis (reference value: 0%); type: functional
A549 [5] = assay: Induction of cell cycle arrest in human A549 cells assessed as accumulation at G0/G1 phase at 2 uM after 24 hrs by propidium iodide staining based flow cytometric analysis (reference value: 79.11%); type: functional
A549 [6] = assay: Induction of cell cycle arrest in human A549 cells assessed as accumulation at G2/M phase at 2 uM after 24 hrs by propidium iodide staining based flow cytometric analysis (reference value: 13.26%); type: functional
A549 [7] = assay: Induction of cell cycle arrest in human A549 cells assessed as accumulation at S phase at 2 uM after 24 hrs by propidium iodide staining based flow cytometric analysis (reference value: 7.63%); type: functional
A549 [8] = assay: Induction of cell cycle arrest in human A549 cells assessed as accumulation at SubG0 phase at 2 uM after 24 hrs by propidium iodide staining based flow cytometric analysis (reference value: 0%); type: functional
A549 [9] = assay: Induction of cell cycle arrest in human A549 cells assessed as accumulation at G0/G1 phase at 5 uM after 24 hrs by propidium iodide staining based flow cytometric analysis (reference value: 79.11%); type: functional
A549 [10] = assay: Induction of cell cycle arrest in human A549 cells assessed as accumulation at G2/M phase at 5 uM after 24 hrs by propidium iodide staining based flow cytometric analysis (reference value: 13.26%); type: functional
A549 [11] = assay: Induction of cell cycle arrest in human A549 cells assessed as accumulation at S phase at 5 uM after 24 hrs by propidium iodide staining based flow cytometric analysis (reference value: 7.63%); type: functional
A549 [12] = assay: Induction of cell cycle arrest in human A549 cells assessed as accumulation at SubG0 phase at 5 uM after 24 hrs by propidium iodide staining based flow cytometric analysis (reference value: 0%); type: functional
A549 [13] = assay: Induction of apoptosis in human A549 cells assessed as necrotic cells at 1 uM after 24 hrs by annexin V/PI double staining FACScalibur flow cytometry (reference value: 0.529%); type: functional
A549 [14] = assay: Induction of apoptosis in human A549 cells assessed as late apoptotic cells at 1 uM after 24 hrs by annexin V/PI double staining FACScalibur flow cytometry (reference value: 0.406 %); type: functional
A549 [15] = assay: Induction of apoptosis in human A549 cells assessed as early apoptotic cells at 1 uM after 24 hrs by annexin V/PI double staining FACScalibur flow cytometry (reference value: 0.061%); type: functional
A549 [16] = assay: Induction of apoptosis in human A549 cells assessed as viable cells at 1 uM after 24 hrs by annexin V/PI double staining FACScalibur flow cytometry (reference value: 99%); type: functional; details: A549, 24 h, read-out: Activity
A549 [17] = assay: Induction of apoptosis in human A549 cells assessed as necrotic cells at 2 uM after 24 hrs by annexin V/PI double staining FACScalibur flow cytometry (reference value: 0.529%); type: functional
A549 [18] = assay: Induction of apoptosis in human A549 cells assessed as late apoptotic cells at 2 uM after 24 hrs by annexin V/PI double staining FACScalibur flow cytometry (reference value: 0.406 %); type: functional
A549 [19] = assay: Induction of apoptosis in human A549 cells assessed as early apoptotic cells at 2 uM after 24 hrs by annexin V/PI double staining FACScalibur flow cytometry (reference value: 0.061%); type: functional
A549 [20] = assay: Induction of apoptosis in human A549 cells assessed as viable cells at 2 uM after 24 hrs by annexin V/PI double staining FACScalibur flow cytometry (reference value: 99%); type: functional; details: A549, 24 h, read-out: Activity
A549 [21] = assay: Induction of apoptosis in human A549 cells assessed as necrotic cells at 5 uM after 24 hrs by annexin V/PI double staining FACScalibur flow cytometry (reference value: 0.529%); type: functional
A549 [22] = assay: Induction of apoptosis in human A549 cells assessed as late apoptotic cells at 5 uM after 24 hrs by annexin V/PI double staining FACScalibur flow cytometry (reference value: 0.406 %); type: functional
A549 [23] = assay: Induction of apoptosis in human A549 cells assessed as early apoptotic cells at 5 uM after 24 hrs by annexin V/PI double staining FACScalibur flow cytometry (reference value: 0.061%); type: functional
A549 [24] = assay: Induction of apoptosis in human A549 cells assessed as viable cells at 5 uM after 24 hrs by annexin V/PI double staining FACScalibur flow cytometry (reference value: 99%); type: functional; details: A549, 24 h, read-out: Activity
A549 [25] = assay: Growth inhibition of human A549 cells assessed as inhibition of cell proliferation after 24 hrs by MTT assay; type: functional; details: A549, 24 h; outline: as §1
HepG2 = assay: Growth inhibition of human HepG2 cells assessed as inhibition of cell proliferation after 24 hrs by MTT assay; type: functional; details: HepG2, 24 h; outline: as §1
Tubulin (Bos taurus) = Tubulin (Bos taurus) (UniProt Q6B856+Q862F3); details: at 5 µM

Molecule `COc1ccc2c(c1)c(-c1nc3ccccc3n1C(=O)c1cc(OC)c(OC)c(OC)c1)cn2C` has a GI50 (MCF7) of 5.1 µM, an IC50 (Tubulin) of 1.5 µM and an Activity (A549 [1]) of 60.17%. For the same molecule, the Activity (A549 [2]) was 27.23%, the Activity (A549 [3]) was 12.51% and the Activity (A549 [4]) was 0%. It also gave an Activity (A549 [5]) of 57.42%, an Activity (A549 [6]) of 33.21% and an Activity (A549 [7]) of 12.51%. For the same molecule, the Activity (A549 [8]) was 0%, the Activity (A549 [9]) was 49.3% and the Activity (A549 [10]) was 39.46%. The Activity (A549 [11]) was 11.24%, the Activity (A549 [12]) was 0% and the Activity (A549 [13]) was 0.59%. The Activity (A549 [14]) was 4.77%, the Activity (A549 [15]) was 14.8% and the viability at 1 µM (A549 [16]) was 79.8%. The Activity (A549 [17]) was 0.543%, the Activity (A549 [18]) was 5.13% and the Activity (A549 [19]) was 17%. For the same molecule, the viability at 2 µM (A549 [20]) was 77.3%, the Activity (A549 [21]) was 0.595% and the Activity (A549 [22]) was 6.03%. It also gave an Activity (A549 [23]) of 17.2%, a viability at 5 µM (A549 [24]) of 76.2% and a GI50 (A549 [25]) of 2.4 µM. The GI50 (HepG2) was 3.8 µM and the inhibition (Tubulin (Bos taurus)) was 96%.
